Measurements: ChEMBL document CHEMBL1926507, “Discovery of a new class of bicyclic substituted hydroxyphenylmethanones as 17β-hydroxysteroid dehydrogenase type 2 (17β-HSD2) inhibitors for the treatment of osteoporosis” (Eur J Med Chem, 2012)
pIC50: −log10 of the molar value.

Molecular target: T1, 17-beta-hydroxysteroid dehydrogenase type 2 (Homo sapiens) (UniProt P37059)
T1 sequence (whole entry): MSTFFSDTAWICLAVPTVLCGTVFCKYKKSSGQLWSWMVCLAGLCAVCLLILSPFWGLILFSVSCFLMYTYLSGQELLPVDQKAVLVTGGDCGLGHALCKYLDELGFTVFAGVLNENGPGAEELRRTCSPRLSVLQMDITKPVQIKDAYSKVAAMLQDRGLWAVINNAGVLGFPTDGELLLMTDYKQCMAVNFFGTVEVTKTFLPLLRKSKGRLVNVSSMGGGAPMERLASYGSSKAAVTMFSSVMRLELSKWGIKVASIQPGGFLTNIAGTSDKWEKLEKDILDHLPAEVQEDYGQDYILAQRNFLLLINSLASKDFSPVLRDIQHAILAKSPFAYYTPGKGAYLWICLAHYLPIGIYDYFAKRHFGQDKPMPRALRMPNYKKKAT
Assay: Inhibition of human microsomal 17beta-HSD2 using [2,4,6,7-3H]E2 as substrate at 1 uM after 20 mins by radioflow detector
Procedure, shortened: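 Microsomal fraction from human placenta incubated at 37 °C for 20 min with NAD+ (1500 µM), inhibitor and unlabeled plus [2,4,6,7-3H]-E2 (final 500 nM). Phosphate buffer 50 mM with 20% glycerol and 1 mM EDTA. Inhibitor stocks made in DMSO. Reaction stopped with HgCl2 and extracted with ether. E2 and E1 separated by HPLC with radioflow detection. Values are the mean of three determinations.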

inhibition [%] | Structure (SMILES)
73 | Cc1cc(-c2ccc(C(=O)c3cccc(O)c3)nc2)ccc1O
77 | Cc1cc(-c2cccc(C(=O)c3cccc(O)c3)c2)ccc1O
55 | O=C(c1cccc(O)c1)c1cccc(-c2ccc(O)c(Cl)c2)n1
84 | Cc1cc(-c2cccc(C(=O)c3cccc(O)c3)n2)ccc1O
98 | Cc1cc(-c2ccc(C(=O)c3ccc(F)c(O)c3)cc2)ccc1O
56 | O=C(c1cccc(O)c1)c1cccc(-c2ccc(O)cc2F)n1
100 | Cc1cc(-c2ccc(C(=O)c3cc(O)cc(F)c3)cc2)ccc1O
100 | O=C(c1ccc(-c2ccc(O)c(Cl)c2)cc1)c1ccc(F)c(O)c1
< 10 | O=C(c1cccc(O)c1)c1cccc(-c2cccc(O)c2)n1
16 | O=C(c1cccc(O)c1)c1cccc(-c2ccc(O)cc2)n1
84 | Cc1cc(-c2ccc(C(=O)c3cccc(O)c3)cn2)ccc1O
92 | O=C(c1ccc(-c2ccc(O)c(Cl)c2)cc1)c1cccc(O)c1

Molecular target: T2, 17-beta-hydroxysteroid dehydrogenase type 1 (Homo sapiens) (UniProt P14061)
T2 sequence (whole entry): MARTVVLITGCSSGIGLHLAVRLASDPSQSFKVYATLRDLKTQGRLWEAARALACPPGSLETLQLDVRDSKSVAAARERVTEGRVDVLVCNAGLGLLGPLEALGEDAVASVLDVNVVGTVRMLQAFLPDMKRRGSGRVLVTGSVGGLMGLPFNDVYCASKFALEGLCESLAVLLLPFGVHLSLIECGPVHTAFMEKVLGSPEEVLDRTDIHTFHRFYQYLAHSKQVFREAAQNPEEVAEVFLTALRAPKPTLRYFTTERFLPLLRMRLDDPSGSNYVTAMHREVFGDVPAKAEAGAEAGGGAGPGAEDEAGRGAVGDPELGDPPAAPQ
Assay: Inhibition of human cytosolic 17beta-HSD1 using [2,4,6,7-3H]E1 as substrate at 1 uM after 10 mins by radioflow detector
Procedure, shortened: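 Cytosolic fraction from human placenta incubated with NADH (500 µM), test compound and unlabeled plus [2,4,6,7-3H]-E1 (final 500 nM) for 10 min at 37 °C. Phosphate buffer 50 mM with 20% glycerol and 1 mM EDTA. Inhibitor stocks made in DMSO. Reaction stopped with HgCl2 and extracted with ether. Substrate and product separated by HPLC with radioflow detection. Values are the mean of three determinations.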

inhibition [%] | Structure (SMILES)
24 | Cc1cc(-c2ccc(C(=O)c3cccc(O)c3)nc2)ccc1O
50 | Cc1cc(-c2cccc(C(=O)c3cccc(O)c3)c2)ccc1O
< 10 | O=C(c1cccc(O)c1)c1cccc(-c2ccc(O)c(Cl)c2)n1
< 10 | Cc1cc(-c2cccc(C(=O)c3cccc(O)c3)n2)ccc1O
79 | Cc1cc(-c2ccc(C(=O)c3ccc(F)c(O)c3)cc2)ccc1O
64 | O=C(c1cccc(O)c1)c1cccc(-c2ccc(O)cc2F)n1
84 | Cc1cc(-c2ccc(C(=O)c3cc(O)cc(F)c3)cc2)ccc1O
95 | O=C(c1ccc(-c2ccc(O)c(Cl)c2)cc1)c1ccc(F)c(O)c1
< 10 | O=C(c1cccc(O)c1)c1cccc(-c2cccc(O)c2)n1
< 10 | O=C(c1cccc(O)c1)c1cccc(-c2ccc(O)cc2)n1
58 | Cc1cc(-c2ccc(C(=O)c3cccc(O)c3)cn2)ccc1O
66 | O=C(c1ccc(-c2ccc(O)c(Cl)c2)cc1)c1cccc(O)c1

Molecular target: T3, 17-beta-hydroxysteroid dehydrogenase type 2 (Homo sapiens, UniProt P37059)
T3 sequence (P37059 whole entry): T1 sequence (whole entry)
Assay: Inhibition of human microsomal 17beta-HSD2 in cell-free system using [2,4,6,7-3H]E2 as substrate after 20 mins by radioflow detector

pIC50 | Structure (SMILES)
6.59 | Cc1cc(-c2ccc(C(=O)c3cccc(O)c3)nc2)ccc1O
6.42 | Cc1cc(-c2cccc(C(=O)c3cccc(O)c3)c2)ccc1O
6.12 | O=C(c1cccc(O)c1)c1cccc(-c2ccc(O)c(Cl)c2)n1
7.47 | Cc1cc(-c2ccc(C(=O)c3ccc(F)c(O)c3)cc2)ccc1O
7.51 | Cc1cc(-c2ccc(C(=O)c3cc(O)cc(F)c3)cc2)ccc1O
7.62 | O=C(c1ccc(-c2ccc(O)c(Cl)c2)cc1)c1ccc(F)c(O)c1
6.66 | Cc1cc(-c2ccc(C(=O)c3cccc(O)c3)cn2)ccc1O
6.82 | O=C(c1ccc(-c2ccc(O)c(Cl)c2)cc1)c1cccc(O)c1

Molecular target: T4, 17-beta-hydroxysteroid dehydrogenase type 1 (Homo sapiens, UniProt P14061)
T4 sequence (P14061 whole entry): T2 sequence (whole entry)
Assay: Inhibition of human cytosolic 17beta-HSD1 in cell-free system using [2,4,6,7-3H]E1 as substrate after 10 mins by radioflow detector

pIC50 | Structure (SMILES)
5.26 | Cc1cc(-c2ccc(C(=O)c3cccc(O)c3)nc2)ccc1O
6.32 | Cc1cc(-c2cccc(C(=O)c3cccc(O)c3)c2)ccc1O
4.22 | O=C(c1cccc(O)c1)c1cccc(-c2ccc(O)c(Cl)c2)n1
6.54 | Cc1cc(-c2ccc(C(=O)c3ccc(F)c(O)c3)cc2)ccc1O
6.80 | Cc1cc(-c2ccc(C(=O)c3cc(O)cc(F)c3)cc2)ccc1O
7.28 | O=C(c1ccc(-c2ccc(O)c(Cl)c2)cc1)c1ccc(F)c(O)c1
6.25 | Cc1cc(-c2ccc(C(=O)c3cccc(O)c3)cn2)ccc1O
6.24 | O=C(c1ccc(-c2ccc(O)c(Cl)c2)cc1)c1cccc(O)c1

Species: Homo sapiens
Assay: Selectivity ratio of IC50 for human cytosolic 17beta-HSD1 to IC50 for human microsomal 17beta-HSD2
Procedure, shortened: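 Ratio calculated as IC50(17β-HSD1)/IC50(17β-HSD2). 17β-HSD1 was measured in placental cytosol with [3H]-E1 + E1 (500 nM) and NADH (0.5 mM). 17β-HSD2 was measured in placental microsomes with [3H]-E2 + E2 (500 nM) and NAD+ (1.5 mM). Each IC50 is the mean of three determinations.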

Ratio IC50 | Structure (SMILES)
21 | Cc1cc(-c2ccc(C(=O)c3cccc(O)c3)nc2)ccc1O
1 | Cc1cc(-c2cccc(C(=O)c3cccc(O)c3)c2)ccc1O
81 | O=C(c1cccc(O)c1)c1cccc(-c2ccc(O)c(Cl)c2)n1
9 | Cc1cc(-c2ccc(C(=O)c3ccc(F)c(O)c3)cc2)ccc1O
5 | Cc1cc(-c2ccc(C(=O)c3cc(O)cc(F)c3)cc2)ccc1O
2 | O=C(c1ccc(-c2ccc(O)c(Cl)c2)cc1)c1ccc(F)c(O)c1
3 | Cc1cc(-c2ccc(C(=O)c3cccc(O)c3)cn2)ccc1O
4 | O=C(c1ccc(-c2ccc(O)c(Cl)c2)cc1)c1cccc(O)c1

Molecular target: T5, Estrogen receptor (Homo sapiens) (UniProt P03372)
T5 sequence (whole entry): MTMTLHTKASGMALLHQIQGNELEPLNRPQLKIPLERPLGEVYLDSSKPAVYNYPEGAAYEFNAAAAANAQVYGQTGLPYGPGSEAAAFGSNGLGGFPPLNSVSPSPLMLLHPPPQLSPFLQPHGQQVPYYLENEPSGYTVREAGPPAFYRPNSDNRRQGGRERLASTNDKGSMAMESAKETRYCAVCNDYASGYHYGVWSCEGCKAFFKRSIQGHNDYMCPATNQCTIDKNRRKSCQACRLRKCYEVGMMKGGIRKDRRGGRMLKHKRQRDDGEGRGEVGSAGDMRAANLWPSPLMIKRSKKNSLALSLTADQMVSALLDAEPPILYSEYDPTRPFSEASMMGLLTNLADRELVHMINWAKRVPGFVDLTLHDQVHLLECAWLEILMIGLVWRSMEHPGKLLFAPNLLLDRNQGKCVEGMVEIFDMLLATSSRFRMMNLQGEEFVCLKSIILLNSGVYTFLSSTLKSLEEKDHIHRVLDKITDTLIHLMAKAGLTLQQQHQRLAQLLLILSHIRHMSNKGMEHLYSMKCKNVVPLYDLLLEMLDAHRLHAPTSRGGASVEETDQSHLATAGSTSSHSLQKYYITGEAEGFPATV
Assay: Displacement of [3H]E2 from human recombinant ERalpha after 1 hr by liquid scintillation counting relative to estradiol
Procedure, shortened: (§1)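 Recombinant human ERα or ERβ (0.25 pmol) incubated with [3H]-E2 (10 nM) and test compound for 1 h at room temperature, DMSO 5% final. Non-specific binding defined with diethylstilbestrol. Receptor-ligand complexes captured on hydroxyapatite, washed, resuspended in ethanol, and counted by liquid scintillation. IC50 for [3H]-E2 displacement taken from sigmoidal curves. RBA = IC50(E2)/IC50(compound) × 100, with unlabeled E2 as reference.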

RBA [%] | Structure (SMILES)
< 0.1 | Cc1cc(-c2ccc(C(=O)c3cccc(O)c3)nc2)ccc1O
< 0.1 | Cc1cc(-c2ccc(C(=O)c3ccc(F)c(O)c3)cc2)ccc1O
< 0.1 | Cc1cc(-c2ccc(C(=O)c3cc(O)cc(F)c3)cc2)ccc1O
< 0.1 | O=C(c1ccc(-c2ccc(O)c(Cl)c2)cc1)c1ccc(F)c(O)c1
< 0.1 | O=C(c1ccc(-c2ccc(O)c(Cl)c2)cc1)c1cccc(O)c1

Molecular target: Estrogen receptor beta (Homo sapiens) (UniProt Q92731)
Assay: Displacement of [3H]E2 from human recombinant ERbeta after 1 hr by liquid scintillation counting relative to estradiol
Procedure, shortened: as §1

Chain of Estrogen receptor beta (Homo sapiens) (Q92731 whole entry): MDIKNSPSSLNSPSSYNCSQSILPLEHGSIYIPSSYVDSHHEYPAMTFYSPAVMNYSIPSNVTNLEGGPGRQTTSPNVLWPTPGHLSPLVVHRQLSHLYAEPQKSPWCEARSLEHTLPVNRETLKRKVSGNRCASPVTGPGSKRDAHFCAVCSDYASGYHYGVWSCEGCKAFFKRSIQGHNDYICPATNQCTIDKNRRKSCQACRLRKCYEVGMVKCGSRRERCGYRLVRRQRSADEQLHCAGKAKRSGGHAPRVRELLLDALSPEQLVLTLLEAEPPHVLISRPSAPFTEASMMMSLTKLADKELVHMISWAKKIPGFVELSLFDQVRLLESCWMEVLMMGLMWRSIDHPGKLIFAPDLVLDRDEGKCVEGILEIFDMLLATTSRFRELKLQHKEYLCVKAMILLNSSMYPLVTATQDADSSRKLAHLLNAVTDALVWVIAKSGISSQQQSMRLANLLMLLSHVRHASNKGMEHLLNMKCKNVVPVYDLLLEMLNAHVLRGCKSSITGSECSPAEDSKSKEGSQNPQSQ

RBA [%] | Structure (SMILES)
< 0.1 | Cc1cc(-c2ccc(C(=O)c3cccc(O)c3)nc2)ccc1O
< 0.1 | Cc1cc(-c2ccc(C(=O)c3ccc(F)c(O)c3)cc2)ccc1O
< 0.1 | Cc1cc(-c2ccc(C(=O)c3cc(O)cc(F)c3)cc2)ccc1O
< 0.1 | O=C(c1ccc(-c2ccc(O)c(Cl)c2)cc1)c1ccc(F)c(O)c1
< 0.1 | O=C(c1ccc(-c2ccc(O)c(Cl)c2)cc1)c1cccc(O)c1
